Experiment: Toxicity liver stage against HepG2, at 10uM
Format: cell-based
Parameters: test concentration 10 uM, cell line HepG2-A16-CD81EGFP
Details: human, HepG2-A16-CD81EGFP cells; read-out: INHIBITION
Method in brief: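 Uninfected HepG2-A16-CD81EGFP cells, 3 × 10^3 per well, 1536-well, plated on prespotted compound at 10 μM final, parasite-free screening media added to match infected plates; puromycin 10 μM positive, DMSO 0.5% negative; run in parallel with 48 h PbLuc assay at 37 °C, 5% CO2; viability by CellTiter-Glo luminescence, normalized to controls.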

| Compound | cytotoxicity at 10 µM [%] |
| --- | --- |
| Fc1ccc(C2CCCN2Cc2nc(Cc3ccccc3F)no2)cc1 (stereo unspecified) | -18.2 |
| CN(C)Cc1cc(CC2(NCc3ccccc3Cl)COC2)no1 | 4.14 |
| CS(=O)(=O)NC[C@H]1Cn2c(-c3ccccc3)cnc2CO1 | -2.96 |
| CN(CCC#N)C(=O)C(C)(C)Oc1ccc(C(N)=O)cc1 | 0.676 |
| COc1ccc2c3c1CN(C(=O)N(C)C)CC3=CC(C)(C)CO2 | 5.21 |
| COCCN(Cc1ccoc1)S(=O)(=O)c1ccc(OC)c(Cl)c1 | 6.27 |
| Cn1cnc(S(=O)(=O)NCC(O)c2ccc3c(c2)CCO3)c1 (stereo unspecified) | -6.28 |
| Cn1cnc(S(=O)(=O)NCCC(O)c2ccc3c(c2)OCO3)c1 (stereo unspecified) | -8.71 |
| N#Cc1ccccc1Cn1cncn1 | 13.1 |
| Cc1ccc(C(=O)N2C[C@H](OCc3cccnc3)[C@H]3COC[C@H]32)cn1 | -1.52 |
| O=C1CC(c2cccs2)c2sc(C(=O)O)c(-c3ccccc3)c2N1 (stereo unspecified) | -1.66 |
| Cn1cc(I)c(C(=O)NC2CCCCC2)n1 | 18.1 |
| O=C(c1ccc(F)c(F)c1)N1CCCSCC1CN1CCCC1 (stereo unspecified) | -0.524 |
| CC1CCc2nc(O)c(C(=O)NCCN(C)C)cc2C1 (stereo unspecified) | -13.8 |
| CCOCCCNc1cc(C)nn2cnnc12 | 2.21 |
| CCn1ncc(CNc2[nH]cnc3nncc2-3)c1C | 2.76 |
| FC(F)(F)c1cc(-c2cccs2)nc(N2CCN3CCCC3C2)n1 (stereo unspecified) | 10.7 |
| CC(C)(C(=O)N[C@@H]1CCC[C@@H](O)[C@@H]1O)c1cccc(F)c1 | 4.79 |
| CNC(=O)c1cn[nH]c1C1CCN(Cc2cn(C)nc2C)C1 (stereo unspecified) | -24.3 |
| CO[C@H]1CN(Cc2ccc(F)cc2)CC[C@@]12CCCO2 | -24.5 |
| Cn1nccc1CCC(=O)N1CCCC(c2cnccn2)C1 (stereo unspecified) | -22.7 |
| O=S(=O)(c1ccc(F)c(F)c1)N1CCCC(c2nccs2)C1 (stereo unspecified) | -0.523 |
| Cc1ccc(S(=O)(=O)N2C[C@H]3C[C@H](NC(=O)c4cscn4)[C@H]3C2)cc1 | 12 |

| Compound | cytotoxicity at 10 µM [%] |
| --- | --- |
| Cn1nccc1C(=O)N1C[C@@H]2CC[C@H](Oc3cccc(F)c3)[C@@H]2C1 | -13.8 |
| CC(=O)N1CCCC(c2ccc(C(=O)NC3CCCC3)cn2)C1 (stereo unspecified) | 0.692 |
| O=C(CC1CCCCC1)NC1CCCc2nc(N3CCOCC3)ncc21 (stereo unspecified) | -5.24 |
| Cc1cnn(CC(C)NCc2cc(C#N)ccc2F)c1 (stereo unspecified) | 0.224 |
| CC(C)CC(C)(CNC(=O)c1cnccn1)NC(=O)c1cnccn1 (stereo unspecified) | -2.71 |
| CCN(Cc1cc(=O)n2cc(Br)ccc2n1)C1CC1 | 7.95 |
| CN(CCc1cccs1)C(=O)Nc1ccc2c(c1)C(=O)N(C)CC2 | -5.44 |
| COCCN(Cc1ccc(C)o1)C(=O)Nc1nnc2ccccn12 | -1.59 |
| COc1cccc(CNC2CCCOc3cc(C)ccc32)n1 (stereo unspecified) | 8.53 |
| COc1ccc(CCNC(=O)C2CCCOC2)c(Cl)c1 (stereo unspecified) | 0.0357 |
| Cn1c(Cl)cnc1CN1CCCC1c1ccc2c(c1)OCCO2 (stereo unspecified) | -1.29 |
| COCCn1cc(C(=O)N2CCCC2c2cccs2)c2ccccc21 (stereo unspecified) | 23.7 |
| CCc1noc(CS(=O)(=O)Cc2nc(Cc3ccccc3)no2)n1 | 5.45 |
| CN(Cc1ccccc1)C(=O)CN1CCCCC1Cn1cncn1 (stereo unspecified) | 10.4 |
| Cc1nc(C)n(CC2CCCN2CC(=O)Nc2ccncc2)n1 (stereo unspecified) | -1.73 |
| CN(Cc1ccccc1)CC(C)(C)NC(=O)c1cnns1 | -3.67 |
| C=C(C)CN(CC)Cc1nc(C2CC2)no1 | -7.51 |
| NC(=O)C1CCN(CC(=O)N2CCCC2c2ccsc2)CC1 (stereo unspecified) | -11.4 |
| Cc1nc(CNC(=O)NC2CCN(c3ncccc3Cl)C2)no1 (stereo unspecified) | 11.9 |
| Cn1ncnc1CNC1CCCc2cc(F)ccc21 (stereo unspecified) | -5.62 |
| CC(NCc1ccc(F)cc1)c1ccc(S(C)(=O)=O)cc1 (stereo unspecified) | 12.6 |
| CN(Cc1cc(F)ccc1F)CC(C)(CO)CO | -5.38 |
| CCCN(CCc1cccc(F)c1)c1ccc2nnnn2n1 | 1.44 |

| Compound | cytotoxicity at 10 µM [%] |
| --- | --- |
| COc1ccc(C(C)(C)C(=O)NCc2n[nH]c(=O)[nH]2)cc1 | 1.07 |
| COCCn1ccc(NC(=O)Nc2cccnc2)n1 | -12.3 |
| Cc1noc(C)c1CN1CCC2(CC1)NC(=O)CC2c1ccncc1 (stereo unspecified) | 0.635 |
| Cc1cnc(N2CCn3cc(CNC(=O)CC4CC4)nc3C2)nc1 | 12.3 |
| COCCC(=O)N1CC[C@@H](N(C)C)[C@@H]1Cc1ccccc1 | -5.05 |
| Cc1ccccc1[C@@H]1CN(Cc2nc3ncccn3n2)C[C@H]1C(=O)O | -6.55 |
| Cc1cc(-c2cc(S(=O)(=O)N3C[C@H](C4CC4)[C@@H](N)C3)c(C)s2)[nH]n1 | 2.47 |
| Cc1cc(C)nc(N2CCC(C(=O)O)(n3ccc(C(C)(C)C)n3)CC2)n1 | -5.6 |
| FC(F)(F)CCc1ccnc(N2CCN(Cc3ccccn3)CC2)n1 | -27 |
| CN1CCC(c2nnc(CN3CCCCC3)n2C)CC1 | 16.4 |
| COCC(=O)N1CCN(S(=O)(=O)c2ccccc2)[C@H]2CS(=O)(=O)C[C@H]21 | 4.84 |
| CCN(CCO)Cc1cn(-c2cccc(F)c2)nc1-c1ccc(C)o1 | 8.32 |
| N#Cc1cccc(CN2C(=O)C3(CCNCC3)Nc3ccccc32)c1 | 0.529 |
| COc1cccn(CC(=O)N(C)CCCOc2c(C)cccc2C)c1=O | 5.27 |
| CCC(CO)N(Cc1ccco1)Cc1c(C)nn(C)c1Cl (stereo unspecified) | 7.4 |
| Cc1nc(C)c(C)c(N2CCC(O)(c3ccc(F)cc3)CC2)n1 | -6.08 |
| Cc1nn(C)c(Oc2ccc(Cl)cc2)c1CN1CC[C@H](CO)[C@@H](O)C1 | -10.5 |
| OC1(CN2CCCC2)CCCN(Cc2c[nH]c(CC3CCCC3)n2)C1 (stereo unspecified) | -9.09 |
| Cc1nccn1-c1ccc(N2CCC(NC(C)C(C)C)CC2)cc1 (stereo unspecified) | -7.33 |
| CCN(Cc1cc(Cl)c(O)c(OC)c1)Cc1nc(COC)no1 | 1.29 |
| O=C(C1CCCCO1)N1CCc2ncnc(NCCO)c2CC1 (stereo unspecified) | 7.94 |
| Cc1nnc(N2CC[C@@]3(O)CCNC[C@H]3C2)c2ccccc12 | 2.61 |
| CC(C)n1cnnc1CN(C)C(=O)Cn1ccc2ccccc2c1=O | 3.1 |

| Compound | cytotoxicity at 10 µM [%] |
| --- | --- |
| COCCNc1cc(-c2ccccc2CCN)c2cc[nH]c2n1 | 2.13 |
| COCCNC(=O)c1cc(COc2cncc(Cl)c2)on1 | 0.141 |
| CCc1[nH]c2c(CNC(=O)C3CNC(=O)C3)cc(C)cc2c1C (stereo unspecified) | 2.75 |
| CN1CCN(C(=O)N2CCCC(c3nccn3CC3CCC3)C2)CC1 (stereo unspecified) | 6.64 |
| COCC[C@]1(O)CCN(CC(=O)NCc2ccccn2)C[C@H]1C | 7.8 |
| COCCN(C)Cc1cc(Cl)ccc1OCC(O)CN1CCCCCC1 (stereo unspecified) | 1.76 |
| OCc1ccc(CN2CCC(n3cc(-c4ccsc4)nn3)CC2)o1 | 6.77 |
| Cc1nc2sccn2c1C(=O)N1CCn2nc(C(=O)NC3CC3)cc2C1 | 9.63 |
| COc1ccccc1OC1(C(=O)O)CCN(c2cc(C)nc(C)c2)CC1 | 2.65 |
| O=C(NC(CO)CO)c1coc(COc2cccc(F)c2)n1 | 12.5 |
| COc1ccc(C(=O)C2CCCN(CCCn3cccn3)C2)c(OC)c1 (stereo unspecified) | -12.2 |
| CC(C)c1nc2c(n1C)CCN(Cc1nc(-c3ccoc3)no1)C2 | -2.06 |
| Cc1ccc(C(=O)NS(=O)(=O)c2cc(Br)ccc2C)c(=O)[nH]1 | -2.27 |
| Cc1oc(C)c(C(=O)NCc2ccccc2CN(C)C)c1C | -16.9 |
| Nc1nccnc1C(=O)NCCCNc1ccc(C(F)(F)F)cn1 | -8.16 |
| CC(Cn1cccn1)NCc1ccc(Cl)s1 (stereo unspecified) | -8.12 |
| CCc1noc(CN2CCN(C(=O)COC)CC2)n1 | -8.09 |
| CCOCc1ccc(CNC(=O)N2CCC(C(N)=O)C2)cc1 (stereo unspecified) | -11.4 |
| Cc1ccccc1C(=O)NCCCN1CCc2ccccc2C1 | -16.5 |
| Cc1cnn(CC2CCCN2Cc2noc(C(C)C)n2)c1 (stereo unspecified) | -1.67 |
| CC(NCc1cc(F)ccc1F)c1ccc(OCC(=O)NC2CC2)cc1 (stereo unspecified) | -13.2 |
| CC(=O)N1CCCN(C(=O)NCc2ccc(Cl)s2)CC1 | -4.02 |
| Cn1ccc(C(=O)N2CCN(CC(O)C(C)(C)C)CC2)cc1=O (stereo unspecified) | 2.76 |

| Compound | cytotoxicity at 10 µM [%] |
| --- | --- |
| CCn1nc2c(cc1=O)CN(Cc1nnc(C3CC3)o1)CC2 | -16.2 |
| Cn1nc2c(cc1=O)CN(Cc1nc(C3CC3)no1)CC2 | -10.8 |
| CC(C)C(Sc1nnnn1C1CC1)C(=O)NCc1cccnc1 (stereo unspecified) | -0.267 |
| CC1CN(CC(=O)Nc2nncs2)CCN1Cc1nccn1C (stereo unspecified) | -11.2 |
| COCCN1CCN(CCCS(C)(=O)=O)CC1C (stereo unspecified) | -5.5 |
| CC(=O)N(Cc1noc(C2CC2)n1)C1CCN(Cc2cccnc2)C1 (stereo unspecified) | -3.36 |
| c1cc(-c2noc(CN3CCn4c(nnc4C4CC4)C3)n2)co1 | -0.986 |
| Cn1cnnc1CNC(=O)Nc1cc(C(F)(F)F)c[nH]c1=O | -3.2 |
| CC(C)c1nnc2n1CCN(C(=O)CN1CCc3sccc3C1)C2 | -4.97 |
| Cc1nc(C)n(CC2CCCN2CCCOc2ccc(F)cc2)n1 (stereo unspecified) | -6.72 |
| Cc1nn(C)c(C)c1C1CCCN1CC(=O)NC(C1CC1)C1CC1 (stereo unspecified) | -5.38 |
| Cc1n[nH]c(=O)c2c(NC(=O)CN3CCC(O)CC3)oc(C)c12 | 1.17 |
| Cc1cnc(-c2nc(C3CCCN(Cc4ccccc4C)C3)no2)cn1 (stereo unspecified) | -2.33 |
| CNC(=O)[C@@H](CC(C)C)N1CCC[C@H]1C(=O)N(C)Cc1ccccc1 | 6.14 |
| O=C(c1ccco1)N1C[C@H]2CCCN(CC3CC3)[C@H]2C1 | 2.36 |
| CN1CCO[C@@H]2CN(S(=O)(=O)c3ccccc3)C[C@@H]2C1 | 0.93 |
| CN(C)C(=O)c1n[nH]c2c1CN(CC1CCCCC1)C2 | 2.86 |
| c1nc(N2CCc3nc[nH]c3C2)c2cc[nH]c2n1 | -5.71 |
| CC1(C)[C@@H]2CC=C(CN3CCCn4nc(CNS(C)(=O)=O)cc4C3)[C@H]1C2 | -46 |
